# From ChEMBL document CHEMBL3046730, “Broad-spectrum antimicrobial activity in vitro of the synthetic peptide D4E1” (J Agric Food Chem, 2001)
# Calls of active or inactive are those of the source. No cut-off for these calls is given here.
# Columns and labels:
# Aspergillus flavus [1] = test: Antifungal activity against Aspergillus flavus 70-GFP assessed as vacuolization in spores at 6 uM after 8 hr by microscopic analysis relative to control; type: functional, organism-based
# Method in brief: (§1)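 A. flavus 70-GFP conidia (10⁶/mL) incubated 8 h at 30 °C with 0–25 µM peptide in 1% PDB. Germ tube and spore morphology examined by GFP fluorescence microscopy (excitation 480 nm, emission 530 nm). Repeated twice.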
# Aspergillus flavus [2] = test: Antifungal activity against Aspergillus flavus 70-GFP assessed as thick germ tube at 25 uM after 8 hr by microscopic analysis relative to control; type: functional, organism-based; method in brief: as §1
# Aspergillus flavus [3] = test: Antifungal activity against Aspergillus flavus 70-GFP assessed as short germ tube at 25 uM after 8 hr by microscopic analysis relative to control; type: functional, organism-based; method in brief: as §1
# Phytophthora cinnamomi = test: Antifungal activity against Phytophthora cinnamomi after 48 hr by microplate assay; type: functional, organism-based
# Method in brief: (§2)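 Mycelia grown in 1% PDB 48 h at 28 °C, 90 rpm, blended, adjusted to ~10⁵ fragments/mL. Fragments incubated in 24-well plates with peptide at 2–40 µM final in 1% PDB, 2 mL total, 48 h at 90 rpm. MIC recorded as lowest concentration completely inhibiting growth; three replicate experiments.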
# Berkeleyomyces basicola = test: Antifungal activity against Thielaviopsis basicola SRRC 1277 after 24 to 48 hr; type: functional, organism-based
# Method in brief: (§3)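 Conidia diluted to 10⁴/mL (Fusarium) or 10⁵/mL and germinated 8 h at 30 °C (A. flavus, Fusarium, P. italicum) or overnight at 22 °C. Four 50 µL aliquots spread on PDA, colonies counted after 24–48 h at 30 or 22 °C. Percent mortality vs untreated control fitted by dose–response to give IC50; MIC = complete inhibition; two experiments.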
# Verticillium dahliae = test: Antifungal activity against Verticillium dahliae SRRC 1030 after 24 to 48 hr; type: functional, organism-based; method in brief: as §3
# Penicillium italicum = test: Antifungal activity against Penicillium italicum SRRC 2352 after 24 to 48 hr; type: functional, organism-based; method in brief: as §3
# Fusarium oxysporum = test: Antifungal activity against Fusarium oxysporum SRRC 187 after 24 to 48 hr; type: functional, organism-based; method in brief: as §3
# Fusarium graminearum = test: Antifungal activity against Fusarium graminearum SRRC 1042 after 24 to 48 hr; type: functional, organism-based
# Method in brief: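 Conidia harvested in 1% PDB (pH 6.0), diluted to 10⁴ conidia/mL, pregerminated 8 h at 30 °C. Germinated conidia exposed to D4E1 in 1% PDB at 30 °C; four aliquots spread on PDA and colonies counted after 24–48 h at 30 °C. Percent mortality vs 0 µM control; IC50 from dose–response fit of two experiments; MIC = complete growth inhibition.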
# Fusarium verticillioides = test: Antifungal activity against Fusarium verticillioides SRRC 1082 after 24 to 48 hr; type: functional, organism-based; method in brief: as §3
# Claviceps purpurea = test: Antifungal activity against Claviceps purpurea SRRC 118 after 24 to 48 hr; type: functional, organism-based; method in brief: as §3
# Cercospora kikuchii = test: Antifungal activity against Cercospora kikuchii SRRC 1078 after 24 to 48 hr; type: functional, organism-based; method in brief: as §3
# [4] = test system: Colletotrichum destructivum; test: Antifungal activity against Colletotrichum destructivum ATCC 42492 after 24 to 48 hr; type: functional, organism-based; method in brief: as §3
# Aspergillus flavus [5] = test: Antifungal activity against Aspergillus flavus 70-GFP after 24 to 48 hr; type: functional, organism-based
# Method in brief: (§4)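 Conidia harvested in 1% PDB (pH 6.0), diluted to 10⁵/mL and germinated before exposure to peptide in 1% PDB. Four 50 µL aliquots plated on PDA and colonies counted after 24–48 h. Percent mortality vs untreated control fitted by dose–response to give IC50; MIC = complete inhibition; each fungus tested at least twice.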
# Alternaria alternata = test: Antifungal activity against Alternaria alternata SRRC 1107 after 24 to 48 hr; type: functional, organism-based; method in brief: as §4
# Aspergillus flavus [6] = test: Antifungal activity against Aspergillus flavus 70-W after 24 to 48 hr; type: functional, organism-based; method in brief: as §3
# Aspergillus flavus [7] = test: Antifungal activity against Aspergillus flavus 70-GFP assessed as vacuolization in spores at 12.5 uM after 8 hr by microscopic analysis relative to control; type: functional, organism-based; method in brief: as §1
# Aspergillus flavus [8] = test: Antifungal activity against Aspergillus flavus 70-GFP assessed as germ tube breakage at 12.5 uM after 8 hr by microscopic analysis relative to control; type: functional, organism-based; method in brief: as §1
# Aspergillus flavus [9] = test: Antifungal activity against Aspergillus flavus 70-GFP assessed as reduction in spore germination at 12.5 uM after 8 hr by microscopic analysis relative to control; type: functional, organism-based
# Method in brief: (§5)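 Nongerminated A. flavus 70-GFP conidia (10⁶/mL) exposed to 0–25 µM peptide in 1% PDB, 8 h at 30 °C. Proportion of germinating conidia scored; GFP fluorescence microscopy (ex 480, em 530 nm). Experiment repeated twice; one-way ANOVA with Tukey separation.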
# Aspergillus flavus [10] = test: Antifungal activity against Aspergillus flavus 70-GFP assessed as reduction in spore germination at 25 uM after 8 hr by microscopic analysis relative to control; type: functional; set-up: scale not given: the % may be the effect or the level left; method in brief: as §5
# Rhizoctonia solani [11] = test: Antifungal activity against Rhizoctonia solani SRRC 1443 assessed as appearance of extracellular material surrounding hyphae at 20 uM after 48 hr by microscopic analysis; type: functional, organism-based
# Rhizoctonia solani [12] = test: Antifungal activity against Rhizoctonia solani SRRC 1443 assessed as thin hyphae at 20 uM after 48 hr by microscopic analysis; type: functional, organism-based
# Rhizoctonia solani [13] = test: Antifungal activity against Rhizoctonia solani SRRC 1443 assessed as rough hyphae at 20 uM after 48 hr by microscopic analysis; type: functional, organism-based
# Rhizoctonia solani [14] = test: Antifungal activity against Rhizoctonia solani SRRC 1443 assessed as jagged hyphae at 20 uM after 48 hr by microscopic analysis; type: functional, organism-based
# Xanthomonas campestris = test: Antibacterial activity against Xanthomonas citri subsp. malvacearum race 18 after 24 to 48 hr; type: functional, organism-based, Xanthomonas citri pv. malvacearum
# Method in brief: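 X. campestris pv. malvacearum race 18 grown overnight in nutrient broth at 28 °C, 225 rpm, then diluted to 10⁴ CFU/mL. Exposed to D4E1 for 60 min at 28 °C. Four aliquots plated on NB and colonies counted after 24–48 h at 28 °C. Percent mortality vs 0 µM control; IC50 from dose–response curve fit; MIC = complete inhibition; tested twice.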
# [15] = test system: Pseudomonas amygdali pv. tabaci; test: Antibacterial activity against Pseudomonas syringae pv. tabaci after 24 to 48 hr; type: functional, organism-based
# [16] = test system: Globisporangium ultimum var. sporangiiferum; test: Antifungal activity against Pythium ultimum var. sporangiiferum after 48 hr by microplate assay; type: functional, organism-based; method in brief: as §2
# Rhizoctonia solani [17] = test: Antifungal activity against Rhizoctonia solani SRRC 1443 after 48 hr by microplate assay; type: functional, organism-based; settings: SRRC 1443, 48 h; method in brief: as §2
# Phytophthora nicotianae = test: Antifungal activity against Phytophthora parasitica after 48 hr by microplate assay; type: functional, organism-based; method in brief: as §2
substance,measurement,setting,value
H-FKLRAKIKVRLRAKIKL-OH,Activity,Aspergillus flavus [1],Active
same,Activity,Aspergillus flavus [2],Active
same,Activity,Aspergillus flavus [3],Active
same,MIC,Phytophthora cinnamomi,4.67 µM
same,IC50,Berkeleyomyces basicola,520 nM
same,MIC,Berkeleyomyces basicola,6 µM
same,IC50,Verticillium dahliae,600 nM
same,MIC,Verticillium dahliae,5.25 µM
same,IC50,Penicillium italicum,5920 nM
same,MIC,Penicillium italicum,25 µM
same,IC50,Fusarium oxysporum,2050 nM
same,MIC,Fusarium oxysporum,12.5 µM
same,IC50,Fusarium graminearum,2100 nM
same,MIC,Fusarium graminearum,25 µM
same,IC50,Fusarium verticillioides,880 nM
same,MIC,Fusarium verticillioides,12.5 µM
same,IC50,Claviceps purpurea,1600 nM
same,MIC,Claviceps purpurea,20 µM
same,IC50,Cercospora kikuchii,8670 nM
same,MIC,Cercospora kikuchii,25 µM
same,IC50,[4],13000 nM
same,MIC,[4],25 µM
same,IC50,Aspergillus flavus [5],11000 nM
same,MIC,Aspergillus flavus [5],25 µM
same,IC50,Alternaria alternata,12400 nM
same,MIC,Alternaria alternata,25 µM
same,IC50,Aspergillus flavus [6],7750 nM
same,MIC,Aspergillus flavus [6],25 µM
same,Activity,Aspergillus flavus [7],Active
same,Activity,Aspergillus flavus [8],Active
same,Activity,Aspergillus flavus [9],Active
same,Activity,Aspergillus flavus [10],>75%
same,Activity,Rhizoctonia solani [11],Active
same,Activity,Rhizoctonia solani [12],Active
same,Activity,Rhizoctonia solani [13],Active
same,Activity,Rhizoctonia solani [14],Active
same,IC50,Xanthomonas campestris,190 nM
same,MIC,Xanthomonas campestris,1.25 µM
same,IC50,[15],520 nM
same,MIC,[15],2.25 µM
same,MIC,[16],13.3 µM
same,MIC,Rhizoctonia solani [17],26.7 µM
same,MIC,Phytophthora nicotianae,4.67 µM
